One block for each compound: values may come before it.
Columns and labels:
[1] = Cytotoxic activity in HEK293 cells by sulforhodamine B assay; format: cell-based; settings: human
Procedure, shortened: (§1)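 Cells grown in D-MEM with 10% (v/v) FBS, 100 U/mL penicillin G and 100 μg/mL streptomycin, at 37 °C under 5% CO2 and 95% humidity. Cytotoxic and antiproliferative effects were measured by the sulforhodamine B method of Skehan et al. CC50 (cytotoxic) or IC50 (antiproliferative) is the concentration giving 50% growth reduction. Docetaxel was the positive control. Triplicate tests.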

[2] = Selectivity index, ratio of antiproliferative IC50 for HEK293 cells to antiproliferative IC50 for human SiHa cells; format: toxicity; settings: HEK293 cells versus SiHa cells, read-out: Ratio IC50
Procedure, shortened: (§2)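 Selectivity index for harmfulness to normal cells: the normal-cell (Vero or HEK293) CC50 or IC50 over the cancer-cell value from the same assay type. Each value is from sulforhodamine B growth-reduction tests done in triplicate in D-MEM/10% FBS at 37 °C, 5% CO2.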

MCF7 [3] = assay: Cytotoxic activity in human MCF7 cells by sulforhodamine B assay; format: functional
Procedure, shortened: (§3)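 Cell lines grown in D-MEM with 10% (v/v) FBS, 100 U/mL penicillin G and 100 μg/mL streptomycin at 37 °C, 5% CO2, 95% humidity. Cytotoxicity was measured by the Skehan method. CC50 was taken as the concentration that reduces cell growth by 50%. Docetaxel served as positive control, and each test was run in triplicate.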

[4] = Selectivity index, ratio of cytotoxic CC50 for African green monkey Vero cells to cytotoxic CC50 for human MCF7 cells; format: toxicity; settings: Vero cells versus MCF7 cells, read-out: Selectivity Index; procedure, shortened: as §2
HEp-2 [5] = assay: Antiproliferative activity in human Hep2 cells by sulforhodamine B assay; format: functional, cell-based; procedure, shortened: as §1
MCF7 [6] = assay: Antiproliferative activity in human MCF7 cells by sulforhodamine B assay; format: functional, cell-based; procedure, shortened: as §1
[7] = Selectivity index, ratio of cytotoxic CC50 for HEK293 cells to cytotoxic CC50 for human SiHa cells; format: toxicity; settings: HEK293 cells versus SiHa cells, read-out: Selectivity Index; procedure, shortened: as §2
[8] = Selectivity index, ratio of cytotoxic CC50 for African green monkey Vero cells to cytotoxic CC50 for human HeLa cells; format: toxicity; settings: Vero cells versus HeLa cells, read-out: Selectivity Index; procedure, shortened: as §2
[9] = Selectivity index, ratio of cytotoxic CC50 for HEK293 cells to cytotoxic CC50 for human MDA-MB-231 cells; format: toxicity; settings: HEK293 cells versus MDA-MB-231 cells, read-out: Selectivity Index; procedure, shortened: as §2
Vero = assay: Antiproliferative activity in African green monkey Vero cells by sulforhodamine B assay; format: cell-based; settings: Chlorocebus sabaeus; procedure, shortened: as §1
[10] = Selectivity index, ratio of cytotoxic CC50 for African green monkey Vero cells to cytotoxic CC50 for human Hep2 cells; format: toxicity; settings: Vero cells versus Hep2 cells, read-out: Selectivity Index
MDA-MB-231 [11] = assay: Cytotoxic activity in human MDA-MB-231 cells by sulforhodamine B assay; format: functional; procedure, shortened: as §3
[12] = Selectivity index, ratio of antiproliferative IC50 for African green monkey Vero cells to antiproliferative IC50 for human SiHa cells; format: toxicity; settings: Vero cells versus SiHa cells, read-out: Ratio IC50; procedure, shortened: as §2
[13] = Selectivity index, ratio of cytotoxic CC50 for HEK293 cells to cytotoxic CC50 for human Hep2 cells; format: toxicity; settings: HEK293 cells versus Hep2 cells, read-out: Selectivity Index; procedure, shortened: as §2
HEK293 = assay: Antiproliferative activity in HEK293 cells by sulforhodamine B assay; format: cell-based; settings: Homo sapiens; procedure, shortened: as §1
[14] = Selectivity index, ratio of cytotoxic CC50 for HEK293 cells to cytotoxic CC50 for human MCF7 cells; format: toxicity; settings: HEK293 cells versus MCF7 cells, read-out: Selectivity Index; procedure, shortened: as §2
[15] = Selectivity index, ratio of cytotoxic CC50 for African green monkey Vero cells to cytotoxic CC50 for human KB cells; format: toxicity; settings: Vero cells versus KB cells, read-out: Selectivity Index; procedure, shortened: as §2
[16] = Selectivity index, ratio of cytotoxic CC50 for African green monkey Vero cells to cytotoxic CC50 for human SiHa cells; format: toxicity; settings: Vero cells versus SiHa cells, read-out: Selectivity Index; procedure, shortened: as §2
SiHa [17] = assay: Antiproliferative activity in human SiHa cells by sulforhodamine B assay; format: functional, cell-based; procedure, shortened: as §1
KB [18] = assay: Cytotoxic activity in human KB cells by sulforhodamine B assay; format: functional; procedure, shortened: as §3
[19] = Selectivity index, ratio of antiproliferative IC50 for HEK293 cells to antiproliferative IC50 for human MCF7 cells; format: toxicity; settings: HEK293 cells versus MCF7 cells, read-out: Ratio IC50; procedure, shortened: as §2
[20] = Selectivity index, ratio of cytotoxic CC50 for HEK293 cells to cytotoxic CC50 for human KB cells; format: toxicity; settings: HEK293 cells versus KB cells, read-out: Selectivity Index; procedure, shortened: as §2
[21] = Selectivity index, ratio of antiproliferative IC50 for African green monkey Vero cells to antiproliferative IC50 for human MCF7 cells; format: toxicity; settings: Vero cells versus MCF7 cells, read-out: Ratio IC50; procedure, shortened: as §2
[22] = Selectivity index, ratio of cytotoxic CC50 for HEK293 cells to cytotoxic CC50 for human HeLa cells; format: toxicity; settings: HEK293 cells versus HeLa cells, read-out: Selectivity Index; procedure, shortened: as §2
[23] = Selectivity index, ratio of antiproliferative IC50 for HEK293 cells to antiproliferative IC50 for human KB cells; format: toxicity; settings: HEK293 cells versus KB cells, read-out: Ratio IC50; procedure, shortened: as §2
[24] = Selectivity index, ratio of antiproliferative IC50 for African green monkey Vero cells to antiproliferative IC50 for human KB cells; format: toxicity; settings: Vero cells versus KB cells, read-out: Ratio IC50; procedure, shortened: as §2
[25] = Cytotoxic activity in African green monkey Vero cells by sulforhodamine B assay; format: cell-based; settings: chlorocebus sabaeus; procedure, shortened: as §1
KB [26] = assay: Antiproliferative activity in human KB cells by sulforhodamine B assay; format: functional, cell-based; procedure, shortened: as §1
SiHa [27] = assay: Cytotoxic activity in human SiHa cells by sulforhodamine B assay; format: functional; procedure, shortened: as §3
[28] = Selectivity index, ratio of antiproliferative IC50 for African green monkey Vero cells to antiproliferative IC50 for human HeLa cells; format: toxicity; settings: Vero cells versus HeLa cells, read-out: Ratio IC50; procedure, shortened: as §2
HEp-2 [29] = assay: Cytotoxic activity in human Hep2 cells by sulforhodamine B assay; format: functional; procedure, shortened: as §3
DU-145 [30] = assay: Cytotoxic activity in human DU145 cells by sulforhodamine B assay; format: functional; procedure, shortened: as §3
HeLa [31] = assay: Antiproliferative activity in human HeLa cells by sulforhodamine B assay; format: functional, cell-based; procedure, shortened: as §1
DU-145 [32] = assay: Antiproliferative activity in human DU145 cells by sulforhodamine B assay; format: functional, cell-based; procedure, shortened: as §1
[33] = Selectivity index, ratio of antiproliferative IC50 for HEK293 cells to antiproliferative IC50 for human HeLa cells; format: toxicity; settings: HEK293 cells versus HeLa cells, read-out: Ratio IC50; procedure, shortened: as §2
HeLa [34] = assay: Cytotoxic activity in human HeLa cells by sulforhodamine B assay; format: functional; procedure, shortened: as §3
MDA-MB-231 [35] = assay: Antiproliferative activity in human MDA-MB-231 cells by sulforhodamine B assay; format: functional, cell-based; procedure, shortened: as §1
[36] = Selectivity index, ratio of cytotoxic CC50 for African green monkey Vero cells to cytotoxic CC50 for human MDA-MB-231 cells; format: toxicity; settings: Vero cells versus MDA-MB-231 cells, read-out: Selectivity Index; procedure, shortened: as §2
[37] = Selectivity index, ratio of antiproliferative IC50 for African green monkey Vero cells to antiproliferative IC50 for human DU145 cells; format: toxicity; settings: Vero cells versus DU145 cells, read-out: Ratio IC50
[38] = Selectivity index, ratio of antiproliferative IC50 for HEK293 cells to antiproliferative IC50 for human Hep2 cells; format: toxicity; settings: HEK293 cells versus Hep2 cells, read-out: Ratio IC50
[39] = Selectivity index, ratio of cytotoxic CC50 for HEK293 cells to cytotoxic CC50 for human DU145 cells; format: toxicity; settings: HEK293 cells versus DU145 cells, read-out: Selectivity Index
[40] = Selectivity index, ratio of antiproliferative IC50 for HEK293 cells to antiproliferative IC50 for human DU145 cells; format: toxicity; settings: HEK293 cells versus DU145 cells, read-out: Ratio IC50
[41] = Selectivity index, ratio of cytotoxic CC50 for African green monkey Vero cells to cytotoxic CC50 for human DU145 cells; format: toxicity; settings: Vero cells versus DU145 cells, read-out: Selectivity Index; procedure, shortened: as §2
[42] = Selectivity index, ratio of antiproliferative IC50 for HEK293 cells to antiproliferative IC50 for human MDA-MB-231 cells; format: toxicity; settings: HEK293 cells versus MDA-MB-231 cells, read-out: Ratio IC50
[43] = Selectivity index, ratio of antiproliferative IC50 for African green monkey Vero cells to antiproliferative IC50 for human MDA-MB-231 cells; format: toxicity; settings: Vero cells versus MDA-MB-231 cells, read-out: Ratio IC50
[44] = Selectivity index, ratio of antiproliferative IC50 for African green monkey Vero cells to antiproliferative IC50 for human Hep2 cells; format: toxicity; settings: Vero cells versus Hep2 cells, read-out: Ratio IC50; procedure, shortened: as §2

SMILES: C=C(C)[C@@H]1CC[C@]2(C(=O)O)CC[C@]3(C)[C@H](CC[C@@H]4[C@@]5(C)CC[C@H](O)C(C)(C)[C@@H]5CC[C@]43C)[C@@H]12 [BETULINIC ACID]
- CC50 [1]: 80000 nM
- selectivity ratio [2]: 4.8
- CC50 (MCF7 [3]): 49600 nM
- selectivity ratio [4]: 0.7
- IC50 (HEp-2 [5]): > 500000 nM
- IC50 (MCF7 [6]): 56300 nM
- selectivity ratio [7]: 2.8
- selectivity ratio [8]: 1.6
- selectivity ratio [9]: 0.8
- IC50 (Vero): 72100 nM
- selectivity ratio [10]: 1.3
- CC50 (MDA-MB-231 [11]): 94300 nM
- selectivity ratio [12]: 1
- selectivity ratio [13]: 1.6
- IC50 (HEK293): 336000 nM
- selectivity ratio [14]: 1.6
- selectivity ratio [15]: 2.4
- selectivity ratio [16]: 13
- IC50 (SiHa [17]): 70100 nM
- CC50 (KB [18]): 15600 nM
- selectivity ratio [19]: 6
- selectivity ratio [20]: 5.1
- selectivity ratio [21]: 1.3
- selectivity ratio [22]: 2.5
- selectivity ratio [23]: 12
- selectivity ratio [24]: 2.6
- CC50 [25]: 38100 nM
- IC50 (KB [26]): 28100 nM
- CC50 (SiHa [27]): 28900 nM
- selectivity ratio [28]: 1.5
- CC50 (HEp-2 [29]): 48200 nM
- CC50 (DU-145 [30]): > 500000 nM
- IC50 (HeLa [31]): 47600 nM
- IC50 (DU-145 [32]): > 500000 nM
- selectivity ratio [33]: 7
- CC50 (HeLa [34]): 32600 nM
- IC50 (MDA-MB-231 [35]): > 500000 nM
- selectivity ratio [36]: 0.4

- IC50 (MCF7 [6]): 10 nM
- IC50 (KB [26]): 50 nM
- IC50 (HeLa [31]): 70 nM
- IC50 (DU-145 [32]): 10 nM
- IC50 (MDA-MB-231 [35]): 70 nM
SMILES: CC(=O)O[C@@]12CO[C@@H]1C[C@H](O)[C@@]1(C)C(=O)[C@H](O)C3=C(C)[C@@H](OC(=O)[C@H](O)[C@@H](NC(=O)OC(C)(C)C)c4ccccc4)C[C@@](O)([C@@H](OC(=O)c4ccccc4)[C@H]21)C3(C)C [DOCETAXEL ANHYDROUS]
- selectivity ratio [37]: 13
- CC50 [1]: 1600 nM
- selectivity ratio [2]: 1.2
- CC50 (MCF7 [3]): 10 nM
- selectivity ratio [4]: 130
- IC50 (HEp-2 [5]): 60 nM
- selectivity ratio [7]: 7.3
- selectivity ratio [38]: 1.8
- selectivity ratio [8]: 14.4
- selectivity ratio [9]: 8.4
- IC50 (Vero): 130 nM
- selectivity ratio [10]: 21.6
- CC50 (MDA-MB-231 [11]): 190 nM
- selectivity ratio [39]: 2
- selectivity ratio [40]: 11
- selectivity ratio [12]: 1.4
- selectivity ratio [13]: 26.6
- IC50 (HEK293): 110 nM
- selectivity ratio [14]: 160
- selectivity ratio [15]: 7.2
- selectivity ratio [16]: 5.9
- IC50 (SiHa [17]): 90 nM
- CC50 (KB [18]): 180 nM
- selectivity ratio [19]: 11
- selectivity ratio [20]: 8.8
- selectivity ratio [21]: 13
- selectivity ratio [22]: 17.7
- selectivity ratio [41]: 1.6
- selectivity ratio [23]: 2.2
- selectivity ratio [24]: 2.6
- CC50 [25]: 1300 nM
- CC50 (SiHa [27]): 220 nM
- selectivity ratio [28]: 1.9
- CC50 (HEp-2 [29]): 60 nM
- selectivity ratio [42]: 1.6
- CC50 (DU-145 [30]): 810 nM
- selectivity ratio [43]: 1.9
- selectivity ratio [44]: 2.2
- selectivity ratio [33]: 1.6
- CC50 (HeLa [34]): 90 nM
- selectivity ratio [36]: 6.8

Reference: ChEMBL document CHEMBL4130545, “Lupane-Type Triterpenes of Phoradendron vernicosum” (J Nat Prod, 2017)
